Assay outcomes from PubChem BioAssay.
EBNA-1 inhibitor = blocks EBNA-1 binding to DNA. inhibition, % at 14.8 µM. 300,000 tested, 0.34% active. EBNA-1 DNA binding, fluorescence polarization; in the data active = inhibition above about 28%
ALR H2O2 inh = human ALR oxidase inhibition via reduced H2O2; 290,000 tested, 3.8% active; AID 485317; inhibition, % (test concentration not listed); purified ALR, DTT oxidation, H2O2 HRP-luminol luminescence;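 active = mean replicate inhibition above about 79%, with every replicate also reaching it, limit read from the data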
Target sequence (P55789 whole entry, looked up): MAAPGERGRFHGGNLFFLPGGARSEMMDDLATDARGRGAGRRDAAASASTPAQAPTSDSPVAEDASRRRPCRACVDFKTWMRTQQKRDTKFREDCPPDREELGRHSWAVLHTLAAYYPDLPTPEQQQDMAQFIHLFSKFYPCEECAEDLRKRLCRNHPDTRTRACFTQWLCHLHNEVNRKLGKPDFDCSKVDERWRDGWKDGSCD
ZTA DNA inh = blocks Epstein-Barr virus ZTA, an EBNA-1 counter-screen | ZTA-DNA binding, fluorescence polarization | inhibition, % at 11 µM | 320,000 tested, 0.15% active | AID 2234; in the data active = inhibition above about 33%
Target sequence (P03206 whole entry, looked up): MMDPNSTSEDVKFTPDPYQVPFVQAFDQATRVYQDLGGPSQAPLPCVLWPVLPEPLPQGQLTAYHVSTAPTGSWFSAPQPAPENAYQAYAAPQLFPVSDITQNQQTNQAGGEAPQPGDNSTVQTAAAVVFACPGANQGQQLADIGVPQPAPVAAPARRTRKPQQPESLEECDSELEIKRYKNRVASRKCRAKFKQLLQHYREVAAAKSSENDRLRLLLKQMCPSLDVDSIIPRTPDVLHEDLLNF
HCV NS3 hel inh = inhibitors of Hepatitis C virus NS3 helicase | inhibition, % at 10.9 µM | 290,000 tested, 0.56% active | NS3 helicase DNA unwinding, Cy5 molecular beacon fluorescence;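 active = inhibition above the mean of all tested compounds plus 3 SD, set per campaign, cut at about 35% in these data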
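Assay system: hepatitis C virus NS3 helicase domain fragment enzyme. Also added: annealed dual-labelled DNA beacon duplex, ATP-started. Timing: 1 h reaction at 25 °C, ATP-initiated. Technique: Cy5 fluorescence at 0 and 60 min, beacon hairpin quenching. Evaluation: % inhibition of unwinding. Replication: one well per compound.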
core dimer inh = blocks dimerization of HCV core protein; TR-FRET GST/Flag-core106 dimerization, 1536-well; inhibition, % at 5 µM; 300,000 tested, 0.33% active;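 active = inhibition above the mean of all tested compounds plus 3 SD, set per screening campaign, cut at about 45% in these data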
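Material: Tagged HCV core106 pair (GST and Flag) | Amount: GST-core106 13.5 nM, Flag-core106 17 nM | Medium: KF-containing HEPES buffer, pH 7.45, DTT, CHAPS, BSA | Reagent: Eu donor and XL665 acceptor anti-tag antibodies | Schedule: 4 h at 22.5 °C | Technique: Time-resolved FRET, ex 340 nm, em 617 and 671 nm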
PfM18AAP inh = PfM18AAP enzyme inhibition; recombinant PfM18AAP, H-Glu-NHMec fluorogenic cleavage; inhibition, % at 7.35 µM; 290,000 tested, 1.2% active; AID 1822;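 active = inhibition above the campaign mean inhibition over all tested compounds plus 3 SD, cut at about 28% in these data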
Of the large screens only hits and unclear results are named; the others gave an inactive call. An excerpt weighted towards active compounds, which were near 5.2% of everything screened.

CCCOC(=O)c1ccc(Oc2cn[nH]c2-c2ccc(O)cc2O)cc1	ALR H2O2 inh 85
C/C(=N\NC(=O)c1cc(Br)ccc1O)c1ccccn1	ALR H2O2 inh 85 (no result: EBNA-1 inhibitor, ZTA DNA inh, core dimer inh)
CCOc1ccc(N2C(=O)CC(Sc3n[nH]c(-c4ccccc4)n3)C2=O)cc1 (stereo not drawn)	ALR H2O2 inh 99
Cc1ccc(C(=O)CCNc2ccc(Br)cc2)o1	none
Cc1cccc(CSc2ccc(-c3ccco3)nn2)c1	ALR H2O2 inh 98
O=C(N/N=C/c1coc2ccc(Cl)cc2c1=O)c1cc(O)cc(O)c1	ALR H2O2 inh 96 (no result: EBNA-1 inhibitor, ZTA DNA inh, core dimer inh)
Cc1nnc(N2C(=O)C(O)=C(C(=O)c3ccco3)C2c2ccc(C(C)(C)C)cc2)s1 (stereo not drawn)	ALR H2O2 inh 97
COc1ccc(OC)c(/C=N/NC(=O)CCc2ccc(O)c(O)c2)c1	PfM18AAP inh 31 (no result: ALR H2O2 inh)
CC(=C\c1ccccc1)/C=C1/SC(=O)N(CCCC(=O)Nc2ccc(C(=O)O)cc2)C1=O	ALR H2O2 inh 97
S=c1nc(-c2cccc(Cl)c2)[nH][nH]1	ALR H2O2 inh 92
NC(=O)c1sc2nc3c(c(-c4ccco4)c2c1N)CCCC3	none
COc1ccc(S(=O)(=O)Nc2noc3ccccc23)cc1	none
O=C(O)c1cc(-c2ccc(O)cc2)on1	none
C/C(=N\NC(=O)CSc1nc2ccccc2o1)c1cccc(O)c1	none (no result: ALR H2O2 inh)
O=C(NCC(c1cccnc1)N1CCN(c2ccc(F)cc2)CC1)C1CCCCC1 (stereo not drawn)	ALR H2O2 inh 98.1
COc1ccc(CCNC(=O)CSc2nc3scc(-c4ccccc4)c3c(=O)[nH]2)cc1	none (no result: EBNA-1 inhibitor, ZTA DNA inh, HCV NS3 hel inh, core dimer inh, PfM18AAP inh)
COc1ccccc1CNC(=O)Cn1cc([N+](=O)[O-])ccc1=O	none
CCC(C)c1ccc(NC(=O)NCCN2CCCCC2)cc1 (stereo not drawn)	none
CCOc1ccc(C(=O)NCc2ccco2)cc1	none
COCCn1c(SCC(=O)Nc2ccccc2F)nc2c([nH]c3ccccc32)c1=O	none
CN(C(=O)c1ccc(NC(=O)Cc2cccc(NC(=O)C3CCCN(C(=O)C4CCCC4)C3)c2)cc1)C1CCCC1 (stereo not drawn)	none (no result: EBNA-1 inhibitor, HCV NS3 hel inh, core dimer inh, PfM18AAP inh)
COc1cccc(CNc2ccc(S(=O)(=O)Nc3nccs3)cc2)c1O	ALR H2O2 inh 93.1
O=C(c1ccc2c(c1)N(Cc1ccccc1)CCS2)N1CCOCC1	ALR H2O2 inh 99
CCOc1cc(/C=C2\SC(=S)N(NS(=O)(=O)c3ccc(C)cc3)C2=O)ccc1O	ALR H2O2 inh 98.8 (no result: HCV NS3 hel inh, PfM18AAP inh)
COc1ccccc1Oc1ccc(S(=O)(=O)N2CCCCC2)cc1NC(=O)CCNC(C)=O	none
Cc1ccccc1-n1c(-c2ccc(=O)[nH]n2)n[nH]c1=S	none
Nc1nc(OCC2CCCCC2)c2[nH]cnc2n1	ALR H2O2 inh 97
CCOc1ccccc1NC(=S)N1CCN(c2cccc(OC)c2)CC1	ALR H2O2 inh 98.0
CCOC(=O)C1=C(CSc2nc3c(cc2C#N)CN(C)CC3)OC(N)=C(C#N)C1c1ccncc1 (stereo not drawn)	none
Cn1c(C2CCCCC2)nc2cc(N)ccc21	ALR H2O2 inh 88.7
CC(C)(C)c1ccc(Oc2ccc(NC(=O)c3ccccc3C(=O)O)cn2)cc1	ALR H2O2 inh 92.6
O=C(O)CCc1nnc(SCC(=O)Nc2ccc(Cl)c(C(F)(F)F)c2)[nH]c1=O	none
COc1cc(-c2nc3cnccn3c2Nc2ccc(C)cc2)ccc1O	ALR H2O2 inh 99
NCCCCCc1nnc(SCc2ccc(Cl)cc2Cl)o1	ALR H2O2 inh 99
CN(CC(=O)Nc1ccc(F)cc1)C(=O)CCc1ccccc1	none
COc1ccc(C(=O)N/N=C\c2coc3ccc(C)cc3c2=O)cc1	none
